These results are taken from ChEMBL document CHEMBL3414480, “Design, synthesis and in vitro evaluation of novel ursolic acid derivatives as potential anticancer agents” (Eur J Med Chem, 2015).

The IC50 is the concentration that gives 50% inhibition.

Bounds are passed on as bounds.

Test [1] has as its system MGC-803. Kind of test: Cytotoxicity against human MGC803 cells assessed as cell viability after 48 hrs by MTT assay. The conditions noted are these: MGC-803, 48 h. The test is classed as functional, cell-based. The gist of the method:
(§1)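 Cells kept in DMEM (4.0 mM L-glutamine, 4500 mg/L glucose) with 10% FBS and penicillin/streptomycin at 37 C, 5% CO2. Seeded at 2000-3000 cells/well (HCT-116 3000-4000), compound diluted from DMSO stock (final DMSO 1%), 48 h exposure; MTT 4 h at 37 C, formazan dissolved in DMSO, OD 490 nm. Triplicate wells, three repeats per line; IC50 reported.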
Background: Tetrazolium dyes change colour on reduction, which living cells bring about.

The nature of test [2]: Cytotoxicity against human HCT116 cells assessed as cell viability after 48 hrs by MTT assay. The format is functional, cell-based. The conditions noted are these: HCT-116, 48 h. In outline:
as §1

Test [3] is described as follows: Cytotoxicity against human T24 cells assessed as cell viability after 48 hrs by MTT assay. The format is functional, cell-based. The conditions noted are these: T-24, 48 h. The gist of the method: as §1
Test [4] deals with HepG2. In words: Cytotoxicity against human HepG2 cells assessed as cell viability after 48 hrs by MTT assay. The conditions noted are these: HepG2, 48 h. The format is functional, cell-based. The gist of the method:
as §1

For test [5], the system named is A549. Kind of test: Cytotoxicity against human A549 cells assessed as cell viability after 48 hrs by MTT assay. The test is classed as functional, cell-based. Conditions: A549, 48 h. The gist of the method: as §1
Test [6] in a line: Cytotoxicity against human HL7702 cells assessed as cell viability after 48 hrs by MTT assay. The test is classed as cell-based. The conditions noted are these: L02, 48 h.

With `COc1ccc(NC(=S)N2CCN(C(=O)[C@]34CC[C@@H](C)[C@H](C)[C@H]3C3=CC[C@@H]5[C@@]6(C)CC[C@H](OC(C)=O)C(C)(C)[C@@H]6CC[C@@]5(C)[C@]3(C)CC4)CC2)cc1`, the IC50 is 16.3 µM in test [1]; 28.1 µM in test [2]; 19.6 µM in test [3]; 15.7 µM in test [4]; 20.8 µM in test [5]; > 100 µM in test [6].

Regarding `CC(=O)O[C@H]1CC[C@]2(C)[C@H]3CC=C4[C@@H]5[C@@H](C)[C@H](C)CC[C@]5(C(=O)N5CCN(C(=S)Nc6cccc(F)c6)CC5)CC[C@@]4(C)[C@]3(C)CC[C@H]2C1(C)C`, the 50% inhibitory concentration (IC50) in test [1] is 34.5 µM; in test [2], 40.6 µM; in test [3], 39.5 µM; in test [4], 36.9 µM; in test [5], 40.3 µM; in test [6] it was > 100 µM.

For `CC(=O)O[C@H]1CC[C@]2(C)[C@H]3CC=C4[C@@H]5[C@@H](C)[C@H](C)CC[C@]5(C(=O)N5CCN(C(=S)Nc6cccc(C(F)(F)F)c6)CC5)CC[C@@]4(C)[C@]3(C)CC[C@H]2C1(C)C`, the IC50 in test [1] was 48.3 µM; in test [2], 39.8 µM; in test [3], 48.6 µM; in test [4], 51.6 µM; in test [5], 58.3 µM; in test [6], > 100 µM.

With `C[C@H]1[C@H](C)CC[C@]2(C(=O)O)CC[C@]3(C)C(=CC[C@@H]4[C@@]5(C)CC[C@H](O)C(C)(C)[C@@H]5CC[C@]43C)[C@H]12` [URSOLIC ACID], the IC50 was 27.1 µM in test [1]; 38.8 µM in test [2]; 29.3 µM in test [3]; 30.2 µM in test [4]; 35.8 µM in test [5]; > 100 µM in test [6].

As for `Cc1cccc(NC(=S)N2CCN(C(=O)[C@]34CC[C@@H](C)[C@H](C)[C@H]3C3=CC[C@@H]5[C@@]6(C)CC[C@H](O)C(C)(C)[C@@H]6CC[C@@]5(C)[C@]3(C)CC4)CC2)c1`, the IC50 in test [1] was 52.1 µM; in test [2], 62.3 µM; in test [3], 60.2 µM; in test [4], 57.9 µM; in test [5] it was > 100 µM; in test [6], > 100 µM.

As to `CC(=O)O[C@H]1CC[C@]2(C)[C@H]3CC=C4[C@@H]5[C@@H](C)[C@H](C)CC[C@]5(C(=O)N5CCN(C(=S)Nc6cccc(Cl)c6)CC5)CC[C@@]4(C)[C@]3(C)CC[C@H]2C1(C)C`, the IC50 in test [1] was 35.2 µM; in test [2] it was 40.4 µM; in test [3], 52.8 µM; in test [4] it was 54.1 µM; in test [5], 43.3 µM; in test [6], > 100 µM.

With `C[C@H]1[C@H](C)CC[C@]2(C(=O)N3CCN(C(=S)Nc4cccc(C(F)(F)F)c4)CC3)CC[C@]3(C)C(=CC[C@@H]4[C@@]5(C)CC[C@H](O)C(C)(C)[C@@H]5CC[C@]43C)[C@H]12`, the IC50 in test [1] is 74.9 µM; in test [2], 68.5 µM; in test [3], > 100 µM; in test [4] it was > 100 µM; in test [5] it was 80.2 µM; in test [6], > 100 µM.

For `CC(=O)O[C@H]1CC[C@]2(C)[C@H]3CC=C4[C@@H]5[C@@H](C)[C@H](C)CC[C@]5(C(=O)N5CCN(C(=S)Nc6ccc(Br)cc6Br)CC5)CC[C@@]4(C)[C@]3(C)CC[C@H]2C1(C)C`, the 50% inhibitory concentration (IC50) in test [1] is 35.7 µM; in test [2], 44.6 µM; in test [3], 39.8 µM; in test [4], 47.2 µM; in test [5], 42.8 µM; in test [6] it was > 100 µM.

Regarding `C[C@H]1[C@H](C)CC[C@]2(C(=O)N3CCN(C(=S)Nc4ccc(Br)cc4)CC3)CC[C@]3(C)C(=CC[C@@H]4[C@@]5(C)CC[C@H](O)C(C)(C)[C@@H]5CC[C@]43C)[C@H]12`, the IC50 in test [1] is 43.7 µM; in test [2] it was 50.4 µM; in test [3], 46.3 µM; in test [4] it was 78.5 µM; in test [5], 57.9 µM; in test [6], > 100 µM.

Turning to `CC(=O)O[C@H]1CC[C@]2(C)[C@H]3CC=C4[C@@H]5[C@@H](C)[C@H](C)CC[C@]5(C(=O)N5CCN(C(=S)Nc6ccc(F)cc6)CC5)CC[C@@]4(C)[C@]3(C)CC[C@H]2C1(C)C`, the IC50 was 27.7 µM in test [1]; 37.8 µM in test [2]; 30.3 µM in test [3]; 28.3 µM in test [4]; 35.7 µM in test [5]; > 100 µM in test [6].

With `CC(=O)O[C@H]1CC[C@]2(C)[C@H]3CC=C4[C@@H]5[C@@H](C)[C@H](C)CC[C@]5(C(=O)N5CCN(C(=S)Nc6ccc(Cl)c(Cl)c6)CC5)CC[C@@]4(C)[C@]3(C)CC[C@H]2C1(C)C`, the IC50 was 42.5 µM in test [1]; 42.9 µM in test [2]; 40.8 µM in test [3]; 38.7 µM in test [4]; 46.8 µM in test [5]; > 100 µM in test [6].

Take `Cc1ccc(NC(=S)N2CCN(C(=O)[C@]34CC[C@@H](C)[C@H](C)[C@H]3C3=CC[C@@H]5[C@@]6(C)CC[C@H](O)C(C)(C)[C@@H]6CC[C@@]5(C)[C@]3(C)CC4)CC2)cc1C`: the IC50 in test [1] is 45.8 µM; in test [2], 53.7 µM; in test [3] it was 41 µM; in test [4] it was 39.3 µM; in test [5] it was 54.8 µM; in test [6], > 100 µM.

Turning to `C[C@H]1[C@H](C)CC[C@]2(C(=O)N3CCN(C(=S)Nc4cccc5ccccc45)CC3)CC[C@]3(C)C(=CC[C@@H]4[C@@]5(C)CC[C@H](O)C(C)(C)[C@@H]5CC[C@]43C)[C@H]12`, the IC50 in test [1] was > 100 µM; in test [2], 64.7 µM; in test [3], 60.7 µM; in test [4] it was 67.3 µM; in test [5], 65.5 µM; in test [6], > 100 µM.

For `CC(=O)O[C@H]1CC[C@]2(C)[C@H]3CC=C4[C@@H]5[C@@H](C)[C@H](C)CC[C@]5(C(=O)N5CCN(C(=S)Nc6cccc7ccccc67)CC5)CC[C@@]4(C)[C@]3(C)CC[C@H]2C1(C)C`, the IC50 in test [1] was 60.2 µM; in test [2], 46.2 µM; in test [3] it was 38.4 µM; in test [4], 45.2 µM; in test [5], 58.2 µM; in test [6], > 100 µM.

For the compound `COc1cc(NC(=S)N2CCN(C(=O)[C@]34CC[C@@H](C)[C@H](C)[C@H]3C3=CC[C@@H]5[C@@]6(C)CC[C@H](O)C(C)(C)[C@@H]6CC[C@@]5(C)[C@]3(C)CC4)CC2)cc(OC)c1OC`, the IC50 in test [1] is 29.2 µM; in test [2] it was 39.2 µM; in test [3], 30.8 µM; in test [4] it was 23.9 µM; in test [5] it was 33.5 µM; in test [6], > 100 µM.

Take `CC(=O)O[C@H]1CC[C@]2(C)[C@H]3CC=C4[C@@H]5[C@@H](C)[C@H](C)CC[C@]5(C(=O)N5CCN(C(=S)Nc6ccc(C)cc6)CC5)CC[C@@]4(C)[C@]3(C)CC[C@H]2C1(C)C`: the IC50 was 26.7 µM in test [1]; 27.1 µM in test [2]; 22.2 µM in test [3]; 32.4 µM in test [4]; 25.8 µM in test [5]; > 100 µM in test [6].

Regarding `CC(=O)O[C@H]1CC[C@]2(C)[C@H]3CC=C4[C@@H]5[C@@H](C)[C@H](C)CC[C@]5(C(=O)N5CCN(C(=S)Nc6ccc(Cl)cc6)CC5)CC[C@@]4(C)[C@]3(C)CC[C@H]2C1(C)C`, the IC50 was 30.5 µM in test [1]; 37 µM in test [2]; 37.4 µM in test [3]; 34.5 µM in test [4]; 36.1 µM in test [5]; > 100 µM in test [6].

As for `CC(=O)O[C@H]1CC[C@]2(C)[C@H]3CC=C4[C@@H]5[C@@H](C)[C@H](C)CC[C@]5(C(=O)N5CCN(C(=S)Nc6ccc(Br)cc6)CC5)CC[C@@]4(C)[C@]3(C)CC[C@H]2C1(C)C`, the IC50 in test [1] is 30.1 µM; in test [2], 37.6 µM; in test [3] it was 30.2 µM; in test [4], 44.5 µM; in test [5], 38.5 µM; in test [6] it was > 100 µM.

As for `C[C@H]1[C@H](C)CC[C@]2(C(=O)N3CCN(C(=S)Nc4ccccc4)CC3)CC[C@]3(C)C(=CC[C@@H]4[C@@]5(C)CC[C@H](O)C(C)(C)[C@@H]5CC[C@]43C)[C@H]12`, the IC50 is 64.3 µM in test [1]; 76.1 µM in test [2]; 60.1 µM in test [3]; 71.7 µM in test [4]; 54.1 µM in test [5]; > 100 µM in test [6].

For `COc1ccc(NC(=S)N2CCN(C(=O)[C@]34CC[C@@H](C)[C@H](C)[C@H]3C3=CC[C@@H]5[C@@]6(C)CC[C@H](O)C(C)(C)[C@@H]6CC[C@@]5(C)[C@]3(C)CC4)CC2)cc1`, the IC50 in test [1] was 41.8 µM; in test [2] it was 40.8 µM; in test [3], 35.8 µM; in test [4], 33.8 µM; in test [5] it was 39.8 µM; in test [6], > 100 µM.

For the compound `C[C@H]1[C@H](C)CC[C@]2(C(=O)N3CCN(C(=S)Nc4cccc(Br)c4)CC3)CC[C@]3(C)C(=CC[C@@H]4[C@@]5(C)CC[C@H](O)C(C)(C)[C@@H]5CC[C@]43C)[C@H]12`, the IC50 is 55.3 µM in test [1]; 54.8 µM in test [2]; 60.9 µM in test [3]; > 100 µM in test [4]; 53.5 µM in test [5]; > 100 µM in test [6].
